Results reported in article PMC7524064 (ESC Heart Failure, 2020).

How the values were obtained:
human atrial trabeculae = assay: Contractility of human atrial trabeculae
How it was run: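 Right atrial appendage trabeculae came from patients undergoing aorto-coronary bypass and were held isometric. After about 30 min equilibration they were stretched to maximal steady-state twitch force and paced at 1 Hz. Test compound (1, 3, 10 μM) or KN93 (5 μM) was washed in for 20 min. Post-rest pauses were 10, 30 and 120 s. Developed and diastolic tension were normalized to each patient's vehicle control.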

[1] = tested on: murine ventricular cardiomyocytes; assay: Action potentials in murine ventricular cardiomyocytes; assay type: cell-based, mouse; settings: RA608 1, 3, 10 μM; myristoylated AIP 2 μmol/L
[2] = tested on: human atrial cardiomyocytes; assay: Ca sparks and SR Ca leak, confocal line scans; assay type: cell-based; settings: AIP (2 μM)
How it was run: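 Myocytes on laminin-coated chambers were loaded 15 min with 10 μmol/L Fluo-4 AM plus 0.02% (w/v) pluronic acid. They were superfused with normal Tyrode solution and imaged by laser-scanning confocal line scans at room temperature. Treatments were test compound at 1, 3 or 10 μM, or myristoylated AIP at 2 μM.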

[3] = tested on: human atrial cardiomyocytes; assay: Action potentials in human atrial cardiomyocytes; assay type: cell-based; settings: RA608 1, 3, 10 μM; AIP
How it was run: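 Ruptured-patch whole-cell current clamp at room temperature on isolated human atrial cardiomyocytes from seven patients. Action potentials were recorded with vehicle, test compound at 1, 3 or 10 μM, or myristoylated AIP.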

Compound | contraction amplitude after pause (human atrial trabeculae; KN93 5 μmol/L, compared with RA608) | diastolic tension normalized to vehicle (human atrial trabeculae; KN93 (5 μM)) | relaxation time (time to 80% of relaxation) (human atrial trabeculae; RA608 1, 3, 10 μM, KN93 5 μM) | AP duration (APD50) [1] | SR Ca leak vs vehicle [2] | AP duration (APD50, APD80) vs vehicle [3]
COc1ccc(S(=O)(=O)N(CCO)c2ccccc2CN(C)C/C=C/c2ccc(Cl)cc2)cc1 [KN93] | comparable increase | only a trend to decrease | neither RA608 nor KN93 resulted in significant alterations |  |  | 
autocamtide‐2‐related autoinhibitory peptide [AIP] |  |  |  | no significant effect | significantly reduced | no significant effect
